Reference: ChEMBL document CHEMBL1145113, “Synthesis and crystal structures of substituted benzenes and benzoquinones as tissue factor VIIa inhibitors” (J Med Chem, 2003)

Target: Coagulation factor X (Homo sapiens, UniProt P00742)
Test: Inhibitory activity against coagulation factor X was determined
Procedure, shortened: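 Human factor Xa at 0.3 nM with 0.15 mM S-2765 in 50 mM Tris-HCl pH 8.0, 100 mM NaCl, 0.1% BSA. A405 background was read immediately, then hydrolysis rate (p-nitroaniline release at 405 nm) after 60 min at room temperature. Seven concentrations in duplicate; % inhibition vs control; IC50 by four-parameter logistic fit.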

Coagulation factor X, sequence (P00742 41-179 limits assumed): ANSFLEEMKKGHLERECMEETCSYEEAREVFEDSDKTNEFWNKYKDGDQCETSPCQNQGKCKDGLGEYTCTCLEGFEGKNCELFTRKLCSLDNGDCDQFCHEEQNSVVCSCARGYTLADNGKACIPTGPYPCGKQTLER
Coagulation factor X, sequence (P00742 235-488 limits assumed): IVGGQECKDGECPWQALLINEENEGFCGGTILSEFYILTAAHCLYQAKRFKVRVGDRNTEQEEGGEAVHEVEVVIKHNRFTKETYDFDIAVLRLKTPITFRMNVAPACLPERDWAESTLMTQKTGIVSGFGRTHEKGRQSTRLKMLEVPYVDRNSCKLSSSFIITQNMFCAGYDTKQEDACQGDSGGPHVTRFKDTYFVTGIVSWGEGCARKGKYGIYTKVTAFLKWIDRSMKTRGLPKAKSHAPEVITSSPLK

Structure (SMILES)	IC50 [µM]
CC(C)Nc1ccc(-c2cccc(N)c2)c(CC(=O)NCc2ccc(C(=N)N)cc2)c1F	> 30
N=C(N)c1ccc(CNC(=O)Cc2c(-c3ccccc3)ccc(NCCc3ccccc3)c2F)cc1	> 30
N=C(N)c1ccc(CNC(=O)Cc2c(F)ccc(NCCc3ccccc3)c2F)cc1	> 30
N=C(N)NCCCCCNC(=O)Cc1c(F)ccc(NS(=O)(=O)Cc2ccccc2)c1F	> 30
N=C(N)c1ccc(CNC(=O)c2cc(NS(=O)(=O)Cc3ccccc3)ccc2Sc2ccccc2)cc1	> 30
CN(C)c1ccc(CNC(=O)c2cc(NS(=O)(=O)Cc3ccccc3)ccc2Sc2ccccc2)cc1	> 30
O=C(Cc1c(F)ccc(NS(=O)(=O)Cc2ccccc2)c1F)NCCCn1ccnc1	> 30
O=C(NCc1ccncc1)c1cc(NS(=O)(=O)Cc2ccccc2)ccc1Sc1ccccc1	> 30
N=C(N)c1ccc(CNC(=O)Cc2c(F)ccc(NS(=O)(=O)Cc3ccccc3)c2F)cc1	> 30
N=C(N)c1ccc(CNC(=O)Cc2c(-c3ccccc3)ccc(NCCc3ccccc3)c2O)cc1	> 30
O=C(Cc1c(F)ccc(NS(=O)(=O)Cc2ccccc2)c1F)NCC1CCNCC1	> 30
CC(C)Nc1ccc(-c2ccccc2)c(CC(=O)NCc2ccc(C(=N)N)cc2)c1O	> 30
COc1c(NC(C)C)ccc(-c2ccccc2)c1CC(=O)NCc1ccc(C(=N)N)cc1	> 30

Target: T1, Coagulation factor VII (Homo sapiens, UniProt P08709)
T1 sequence (P08709 whole entry): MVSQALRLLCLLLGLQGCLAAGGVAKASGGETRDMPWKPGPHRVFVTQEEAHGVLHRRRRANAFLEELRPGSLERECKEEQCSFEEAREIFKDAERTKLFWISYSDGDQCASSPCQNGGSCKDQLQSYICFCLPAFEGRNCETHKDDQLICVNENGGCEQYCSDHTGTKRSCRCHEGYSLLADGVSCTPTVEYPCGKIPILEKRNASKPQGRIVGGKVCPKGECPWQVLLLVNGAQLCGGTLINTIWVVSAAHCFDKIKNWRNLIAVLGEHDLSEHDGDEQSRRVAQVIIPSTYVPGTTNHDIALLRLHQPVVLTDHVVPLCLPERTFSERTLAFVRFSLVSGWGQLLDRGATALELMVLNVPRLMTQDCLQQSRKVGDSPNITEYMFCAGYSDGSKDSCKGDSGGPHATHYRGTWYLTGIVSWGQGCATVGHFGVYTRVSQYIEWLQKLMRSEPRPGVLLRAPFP
Test: Inhibitory activity against coagulation factor VII was determined

Structure (SMILES)	IC50 [µM]
O=C(Cc1c(F)ccc(NS(=O)(=O)Cc2ccccc2)c1F)NCc1ccncc1	> 30
N=C(N)NCCCCCNC(=O)Cc1c(F)ccc(NS(=O)(=O)Cc2ccccc2)c1F	> 30
N=C(N)c1ccc(CNC(=O)Cc2c(-c3cccc(N)c3)ccc(NCc3ccccc3)c2F)cc1	0.5
N=C(N)c1ccc(CNC(=O)c2cc(NS(=O)(=O)Cc3ccccc3)ccc2Sc2ccccc2)cc1	> 30
CN(C)c1ccc(CNC(=O)c2cc(NS(=O)(=O)Cc3ccccc3)ccc2Sc2ccccc2)cc1	> 30
O=C(Cc1c(F)ccc(NS(=O)(=O)Cc2ccccc2)c1F)NCCCn1ccnc1	> 30
N=C(N)c1cccc(CNC(=O)Cc2c(F)ccc(NS(=O)(=O)Cc3ccccc3)c2F)c1	> 30
O=C(NCc1ccncc1)c1cc(NS(=O)(=O)Cc2ccccc2)ccc1Sc1ccccc1	> 30
CN(C)c1ccc(CNC(=O)Cc2c(F)ccc(NS(=O)(=O)Cc3ccccc3)c2F)cc1	> 30
N=C(N)c1ccc(CNC(=O)Cc2c(F)ccc(NS(=O)(=O)Cc3ccccc3)c2F)cc1	> 30
O=C(Cc1c(F)ccc(NS(=O)(=O)Cc2ccccc2)c1F)NCC1CCNCC1	> 30
CC(C)Nc1ccc(-c2ccccc2)c(CC(=O)NCc2ccc(C(=N)N)cc2)c1O	2.5
O=C(NCC1CCNCC1)c1cc(NS(=O)(=O)Cc2ccccc2)ccc1Sc1ccccc1	> 30

Test system: Thrombin (Homo sapiens)
Test: Inhibitory activity against thrombin was determined at a concentration of 30 uM

Structure (SMILES)	inhibition [%]
N=C(N)c1ccc(CNC(=O)c2cc(NS(=O)(=O)Cc3ccccc3)ccc2Sc2ccccc2)cc1	22
